Compounds with a hit are over-represented: about 5.5% of the library has one in this group of screens.
KCC2 mod – KCC2 cotransporter modulators, thallium flux, primary screen, cell-based, HEK293 KCC2, FluoZin-2 fluorescence, MLSMR; KCC2 cells, thallium flux FluoZin-2 fluorescence; Solute carrier family 12 member 5 (Homo sapiens), Q9H2X9; 2.2% of 190,000 active; B-score of Tl+ flux slope (higher = more flux/activation; lower = inhibition) at 10 µM;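 active = thallium flux slope and its plate-corrected score both differing from the plate sample mean at a set confidence after two filtering rounds, in either direction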;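 also: slope of fluorescence scaled to starting intensity during 10 to 20 s after thallium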
Target sequence (Q9H2X9 whole entry, looked up): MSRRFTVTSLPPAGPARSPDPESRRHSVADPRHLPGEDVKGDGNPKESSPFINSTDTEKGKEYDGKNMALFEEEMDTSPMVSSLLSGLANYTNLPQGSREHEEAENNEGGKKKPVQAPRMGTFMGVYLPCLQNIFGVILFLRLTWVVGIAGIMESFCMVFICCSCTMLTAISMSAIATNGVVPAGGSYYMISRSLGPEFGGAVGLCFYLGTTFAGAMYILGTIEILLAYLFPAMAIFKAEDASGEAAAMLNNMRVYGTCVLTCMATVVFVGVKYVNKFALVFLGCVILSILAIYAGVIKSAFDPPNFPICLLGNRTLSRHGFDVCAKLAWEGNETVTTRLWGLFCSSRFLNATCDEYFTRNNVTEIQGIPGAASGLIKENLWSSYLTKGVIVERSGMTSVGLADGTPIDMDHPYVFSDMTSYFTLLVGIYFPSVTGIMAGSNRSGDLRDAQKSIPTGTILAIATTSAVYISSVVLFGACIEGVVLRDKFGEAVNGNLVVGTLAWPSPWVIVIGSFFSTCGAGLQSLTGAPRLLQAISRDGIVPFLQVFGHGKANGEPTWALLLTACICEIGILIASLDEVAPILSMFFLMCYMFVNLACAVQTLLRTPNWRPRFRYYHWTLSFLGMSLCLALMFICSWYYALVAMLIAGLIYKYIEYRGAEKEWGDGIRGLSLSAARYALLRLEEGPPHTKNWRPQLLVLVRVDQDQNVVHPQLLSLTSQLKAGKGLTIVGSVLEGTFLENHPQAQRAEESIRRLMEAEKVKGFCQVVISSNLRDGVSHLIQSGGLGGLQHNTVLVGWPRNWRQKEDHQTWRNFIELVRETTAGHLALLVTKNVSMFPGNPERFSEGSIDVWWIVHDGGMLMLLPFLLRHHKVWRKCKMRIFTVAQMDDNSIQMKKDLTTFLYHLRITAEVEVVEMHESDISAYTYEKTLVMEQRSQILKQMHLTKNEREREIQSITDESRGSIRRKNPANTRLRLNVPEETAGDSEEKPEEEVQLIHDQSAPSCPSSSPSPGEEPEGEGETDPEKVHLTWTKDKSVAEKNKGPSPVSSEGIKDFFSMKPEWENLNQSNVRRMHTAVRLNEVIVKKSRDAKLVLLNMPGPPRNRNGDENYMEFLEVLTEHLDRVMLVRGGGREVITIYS
Yeast growth inh – growth inhibitors of yeast BB579 in restrictive medium, primary screen, yeast lifespan-shortening project, S. cerevisiae; 0.51% of 140,000 active; inhibition, % at 10 µM; OD615, 48 h;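 active = inhibition above a set limit, 3 SD over the mean compound inhibition, cut at about 44% in these data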
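controls = amphotericin B 10 µg/mL, positive | assay system = DeaD yeast strain BB579 | schedule = 48 h compound exposure at 30 °C after 4 h preincubation | detection = OD615 turbidity measurement | medium = restrictive CSMM-D medium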
Yeast lifespan up – compounds extending yeast replicative lifespan, primary screen, S. cerevisiae, OD615; inhibition of the nicotinamide effect, % at 10 µM; S. cerevisiae growth with nicotinamide; deaD strain in restrictive glucose medium; 0.68% of 130,000 active;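 active = inhibition above a set limit, placed 3 SD over the median of all compounds, cut at about 26% in these data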;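 also: 0% = nicotinamide-treated wells and 100% = cells grown without nicotinamide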
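Assay system: engineered S. cerevisiae DeaD replicative-lifespan strain, galactose-grown log-phase cells; medium: restrictive CSMM-D dextrose medium; also added: nicotinamide, 1.5 mM, co-present with compound; schedule: 48 h compound exposure at 30 °C, humidified; detection: absorbance at 615 nm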
WT yeast gro inh – growth inhibition of WT strain, primary screen, mitochondrial fusion inhibitor project, WT and mutant strains, chemical genetic. mitochondrial fusion phenotypic screen. inhibition, % at 10 µM. 2.1% of 190,000 active. AID 1362, 2008; in the data active = inhibition above about 58%; tested in S. cerevisiae
RAM network inh – inhibitors of the yeast RAM network, primary screen, dse1pr::URA3 reporter, 5-FOA selection. S. cerevisiae dse1pr::URA3 reporter, 5-FOA growth OD615, 2 d; analog-sensitive cbk1-as2 kinase mutant strain. inhibition, % at 50 µM. 1.8% of 190,000 active. AID 868, 2007;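 active = inhibition above a set limit, 3 SD over mean compound inhibition, cut at about 8.4% in these data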;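 also: 0% = DMSO-only wells with no growth and 100% = 10 µM 1-NA-PP1 full growth; inhibition rescues growth on 5-FOA so higher OD means more RAM inhibition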
KCC2 sec1 – KCC2 modulators in sodium-free buffer, confirmation, cell-based, HEK293 KCC2, thallium flux, secondary assay; shares compounds with KCC2 mod; normalised thallium flux (F/F0 slope) at 10 µM; AID 1713, 2009; 15% of 3,700 active; FluoZin2 fluorescence; active compounds read high;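 active = thallium flux slope above the same plate's solvent-only control mean plus 3 SD; inconclusive = the two replicate wells disagree; inactive = no significant difference from solvent-only control wells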
KCC2 bumet counter – thallium flux persisting under bumetanide in KCC2 cells, confirmation, counter-screen for KCC2 modulator project, cell-based, HEK293 KCC2, FluoZin2, secondary assay 3; 49% of 3,700 active; normalized thallium flux at 10 µM; HEK293-KCC2 + bumetanide/ouabain; active compounds read high; shares compounds with KCC2 mod;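 active = thallium entry rate above the same plate's blocked-transporter control wells by more than 3 SD; inconclusive = the two repeat wells disagree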;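 also: raw slope of fluorescence over initial fluorescence between 10 and 20 s after thallium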
KCC2 secondary2 – KCC2 modulators without ouabain present, confirmation, cell-based, HEK293 KCC2, thallium flux, FluoZin2, secondary assay 2. shares compounds with KCC2 mod. thallium flux FluoZin2 fluorescence; actives lie on both sides; F/F0 rise rate, 10–20 s post-thallium. normalized thallium flux at 10 µM. 23% of 3,700 active. AID 1715, 2009;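 active = thallium flux slope more than 3 SD above or below the plate's solvent-only control mean, mostly below; inconclusive = the two repeat wells disagreed; inactive = no significant shift from solvent-only controls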;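 also: raw slope with 0.1% DMSO as baseline and bumetanide as block control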
HEK counter1 – thallium flux modulation in parental HEK cells, confirmation, counter-screen for KCC2 modulator project, cell-based, counterscreen 1 | shares compounds with KCC2 mod | HEK293 parental cells, thallium flux FluoZin2, ouabain; baseline-ratio fluorescence slope, 10–20 s after thallium | thallium flux rate (normalised fluorescence) at 10 µM | 46% of 3,700 active | AID 1716, 2009;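 active = thallium flux rate significantly above the same plate's solvent-only control wells, beyond their mean plus 3 SD; inconclusive = the two replicate wells gave conflicting results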
KCC2 retest ouab – KCC2 inhibitors and activators, ouabain retest, confirmation, HEK-KCC2 cells; shares compounds with KCC2 mod; HEK293-KCC2, thallium flux FluoZin2 fluorescence; bidirectional: low = inhibitor, high = activator; raw Tl+ flux slope (below DMSO = inhibition, above = activation) at 10 µM; 48% of 3,700 active; AID 1717, 2009;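 active = thallium flux slope beyond 3 SD from same-plate DMSO control mean in most replicates, usually higher, sometimes lower; inconclusive = repeat tests gave conflicting results; inactive = no significant difference from controls in most replicates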;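 also: slope of initial-normalized fluorescence between seconds 10 and 20 after thallium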
HEK293 Tl flux2 – native HEK Tl+ uptake effects, second counter-screen – HEK cells, counterscreen 2, counter-screen for KCC2 modulator project, confirmation. shares compounds with KCC2 mod. thallium flux slope at 10 µM. HEK293 parental, thallium flux FluoZin-2 fluorescence slope. 33% of 3,700 active. AID 1718, 2009;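 active = thallium flux slope above the same plate's solvent-control mean plus 3 SD in both duplicate wells; inconclusive = duplicate wells that disagreed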;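 also: run without ouabain in cells lacking the KCC2 cotransporter; slope of fluorescence scaled to its starting value between 10 and 20 s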
* hit, by the source's call.

For COC(=O)c1cc(OC)c(OC)cc1NC(=O)c1c(-c2ccccc2Cl)noc1C the results were Yeast growth inh -22, Yeast lifespan up -8, WT yeast gro inh 25 and RAM network inh 3.
`Cc1csc(NC(=O)CSc2nnc(CCNC(=O)c3cccs3)n2C)n1` gave KCC2 mod 0.03, Yeast growth inh -21, WT yeast gro inh -6 and RAM network inh 0.
For Cc1ccc(NC(=O)c2cc(NC(=O)C3CC=CCC3C(=O)O)ccc2N2CCOCC2)cc1Cl (stereo not drawn) the results were Yeast growth inh 5, Yeast lifespan up -11, WT yeast gro inh -2 and RAM network inh 2.
For CCC1=NN2C(=N)/C(=C\c3cccn3-c3ccc(C)c(C)c3)C(=O)N=C2S1 the results were KCC2 mod 7*, WT yeast gro inh 14, RAM network inh 5, KCC2 sec1 0.0062, KCC2 bumet counter 0.048*, KCC2 secondary2 0.049*, HEK counter1 0.037*, KCC2 retest ouab 0.042* and HEK293 Tl flux2 0.034*.
CC1CCN(C(=O)CSc2ccc(-c3ccc(F)cc3)nn2)CC1 was read as KCC2 mod -5.3*, Yeast growth inh -47, Yeast lifespan up -19, WT yeast gro inh -9, RAM network inh 0, KCC2 sec1 0.0058, KCC2 bumet counter inconclusive, KCC2 secondary2 0.021*, HEK counter1 0.0075, KCC2 retest ouab 0.015* and HEK293 Tl flux2 0.0098.
For O=C(Nc1nc(SCc2ccc(F)cc2)ns1)c1ccco1 the results were KCC2 mod -3.7*, Yeast growth inh -32, WT yeast gro inh 68*, RAM network inh 6, KCC2 sec1 0.0059, KCC2 bumet counter inconclusive, KCC2 secondary2 0.021*, HEK counter1 inconclusive, KCC2 retest ouab 0.012* and HEK293 Tl flux2 0.011.
Screening O=C(NC(=S)N1CCN(C/C=C/c2ccccc2)CC1)c1c(F)cccc1F returned KCC2 mod 6.8*, Yeast growth inh -43, Yeast lifespan up 13, WT yeast gro inh 3, RAM network inh 2, KCC2 sec1 0.018*, KCC2 bumet counter 0.042*, KCC2 secondary2 0.03, HEK counter1 0.015*, KCC2 retest ouab inconclusive and HEK293 Tl flux2 inconclusive.
Screening CC(NC(=O)/C(C#N)=C/c1cn[nH]c1-c1ccccc1)c1ccccc1 (stereo not drawn) returned KCC2 mod -0.35, Yeast growth inh -9, Yeast lifespan up -8, WT yeast gro inh 3 and RAM network inh 3.
For CCN(CC)/C(Sc1ccccc1)=C(\C(Cl)=C(Cl)Cl)[N+](=O)[O-] the results were KCC2 mod -4.9*, WT yeast gro inh -6, RAM network inh 0, KCC2 sec1 0.005, KCC2 bumet counter inconclusive, KCC2 secondary2 inconclusive, HEK counter1 0.0064*, KCC2 retest ouab inconclusive and HEK293 Tl flux2 0.01.
CCOc1ccccc1NC(=S)N(CCC(C)C)C1CCN(C(C)=O)CC1 was read as KCC2 mod -0.81, WT yeast gro inh 1 and RAM network inh 1.
Screening Cc1ccn2c(c1)nc(=S)n2C(=O)c1ccco1 returned KCC2 mod 1.1, Yeast growth inh -17, Yeast lifespan up -4, WT yeast gro inh 4 and RAM network inh 0.
Screening CCOc1ccc(-c2noc(-c3ccncc3)n2)cc1OCC returned KCC2 mod -0.67, Yeast growth inh -15, Yeast lifespan up -15, WT yeast gro inh -6 and RAM network inh 1.
Screening O=C(/C=C/c1ccccc1)NC(=S)Nc1ncccn1 returned KCC2 mod -1.4.
Screening Cc1ccc(S(=O)(=O)c2nc(C)oc2NCc2ccccc2)cc1 returned Yeast growth inh 13, Yeast lifespan up -8, WT yeast gro inh -6, RAM network inh -1, KCC2 sec1 0.006, KCC2 bumet counter 0.0055, KCC2 secondary2 0.033, HEK counter1 0.0076, KCC2 retest ouab inconclusive and HEK293 Tl flux2 0.011.
O=S(=O)(NCCc1ccccc1F)c1cccc(S(=O)(=O)N2CCOCC2)c1 was read as Yeast growth inh -53, Yeast lifespan up -5, WT yeast gro inh -7, RAM network inh 2, KCC2 sec1 0.0061, KCC2 bumet counter 0.0054, KCC2 secondary2 0.026*, HEK counter1 0.0072, KCC2 retest ouab inconclusive and HEK293 Tl flux2 0.01.
For CCOC(=O)N1CCC(NC(=O)Cn2ncc3ccccc32)CC1 the results were KCC2 mod 0.024, Yeast growth inh 6, Yeast lifespan up 1, WT yeast gro inh -7 and RAM network inh 1.
Screening CCC(C(=O)OCC(=O)Nc1cccc(C(C)=O)c1)c1ccccc1 (stereo not drawn) returned KCC2 mod -1.1, WT yeast gro inh -6 and RAM network inh 3.
COc1cc(C(=O)OCCNC(=O)c2ccncc2)cc(OC)c1OC was read as KCC2 mod -0.35, Yeast growth inh -26, Yeast lifespan up 2, WT yeast gro inh -16 and RAM network inh -1.
S=c1nc(-c2ccccc2)n(CCCN2CCOCC2)c2c1CCCC2 was read as KCC2 mod 12*, Yeast growth inh -30, Yeast lifespan up -10, WT yeast gro inh 4, RAM network inh 1, KCC2 sec1 0.018*, KCC2 bumet counter 0.024*, KCC2 secondary2 0.034, HEK counter1 0.026*, KCC2 retest ouab 0.037* and HEK293 Tl flux2 inconclusive.

High-throughput results as filed in PubChem.
